Bioassay records from PubChem.
Compounds with a hit are over-represented: about 2.6% of the library has one in this group of screens.
Rin1 Abl inh = blocks binding of human Rin1 to Abl; inhibition, % at 7.35 µM; TR-FRET Rin1/Abl binding, biochemical; AID 588664; actives 0.4% (n = 360,000); P00519+Q13671; in the data active = inhibition above about 5%, passing the limit was not always enough
GRK2 aptamer HTS = inhibitors of human GRK2 displacing RNA aptamer | actives 0.59% (n = 330,000) | P25098 | bead flow cytometry, FAM-aptamer displacement from GRK2 | inhibition of aptamer binding, % at 10 µM;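 active = inhibition of aptamer binding above 40%, roughly 3 SD of noise, on plates passing a quality check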;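 note: median bead fluorescence of bound FAM aptamer so fluorescent compounds give negative values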
Target sequence (P25098 whole entry, looked up): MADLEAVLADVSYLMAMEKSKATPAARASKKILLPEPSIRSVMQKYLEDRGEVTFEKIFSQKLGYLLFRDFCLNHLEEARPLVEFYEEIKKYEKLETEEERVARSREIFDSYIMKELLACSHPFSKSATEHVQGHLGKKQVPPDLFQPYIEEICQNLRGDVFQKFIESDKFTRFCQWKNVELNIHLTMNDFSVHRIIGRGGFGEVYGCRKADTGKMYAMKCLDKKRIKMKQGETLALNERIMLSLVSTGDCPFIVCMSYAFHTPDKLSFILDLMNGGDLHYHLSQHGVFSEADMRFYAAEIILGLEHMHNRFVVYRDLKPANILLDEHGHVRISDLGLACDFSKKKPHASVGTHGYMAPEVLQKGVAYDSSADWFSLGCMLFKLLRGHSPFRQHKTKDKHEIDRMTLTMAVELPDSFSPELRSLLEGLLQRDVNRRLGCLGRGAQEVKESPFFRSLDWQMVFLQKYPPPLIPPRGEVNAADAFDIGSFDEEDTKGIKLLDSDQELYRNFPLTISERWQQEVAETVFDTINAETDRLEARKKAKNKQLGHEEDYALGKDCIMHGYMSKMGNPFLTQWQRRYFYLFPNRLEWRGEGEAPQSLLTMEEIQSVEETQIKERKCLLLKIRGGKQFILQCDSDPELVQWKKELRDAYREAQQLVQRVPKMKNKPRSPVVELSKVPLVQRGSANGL
Myeloid diff MLP = promotes myeloid progenitor differentiation | actives 1% (n = 360,000) | AID 624256 | ER-HoxA9 myeloid progenitors, lysozyme-GFP differentiation, flow cytometry | calls only at 10 µM;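 active = normalized GFP-positive differentiation at or above the plate's own cutoff, the solvent-only control mean plus 3 SD; inconclusive = no clear call, values can overlap the other calls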;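 note: cells exposed to compound for four days before flow analysis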
T cell modulator = modulates CD8 T cell binding to vesicles. actives 0.068% (n = 330,000). 2C CD8+ T cell-vesicle binding, flow cytometry; hits give low values. AID 2052. response (vesicle binding), % at 7 µM;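 active = response, share of CD8 T cells binding vesicles, and their 90th percentile fluorescence all below set limits, cut at about 80% in these data, passing the limit was not always enough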;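 note: values below 100% mean blocked vesicle binding to the CD8+ T cells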
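Assay system – 2C mouse CD8+ T cells · Also added – QL9-loaded Drosophila micro-vesicles · Timing – Cell–vesicle co-incubation 1.5 h at 37 °C, staining 20 min on ice · Signal – flow cytometry of vesicle-bound cells · Measure – percent CD8+ FL2 mean versus row control · Controls – Peptide-free naked vesicles (low) and QL9 vesicles with 0.7% DMSO vehicle (high)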
SKN-1 inh = blocks SKN-1 activity in C. elegans; inhibition, % at 21.8 µM; AID 624304; actives 0.49% (n = 360,000); C. elegans VP596 Pgst-4::GFP/RFP ratio, acrylamide-induced, 24 h;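 active = interference check ratio from 0.5 to 1.5 plus GFP to RFP signal ratio inhibition reaching or exceeding a fixed threshold, cut at about 30% in these data, passing the limit was not always enough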
Rce1 inhib = blocks yeast Ras-converting enzyme | calls only | AID 2563 | yeast membranes, quenched prenylated peptide cleavage fluorescence | actives 0.27% (n = 290,000);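 active = fall in fluorescence gain of 50% or more versus controls, with final raw signal at or below 3038400; inconclusive = same 50% fall but final raw signal above 3038400; inactive = fall in fluorescence gain under 50%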;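 note: plate controls were neutral control wells for no effect and wells lacking membranes for full effect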
Numbers without * were called inactive; i = inactive; ? = inconclusive; . = no result shown; + = active, no number.

SMILES	Rin1 Abl inh	GRK2 aptamer HTS	Myeloid diff MLP	T cell modulator	SKN-1 inh	Rce1 inhib
CCC1CCCCN1CCCNC(=O)c1nn(C)c2c1CS(=O)(=O)c1ccccc1-2 (centres undefined)	-2	0	i	496	0	i
COc1ccc(C(=O)OCCCc2cc3ccccc3c(=O)o2)cc1	3	3	i	289	19	.
Cc1cccc(NC(=O)C(C)SCc2nc3sc4c(c3c(=O)[nH]2)CCCC4)n1 (centres undefined)	-1	2	+	802	4	i
CCOc1ccc(C(=O)N2CCCC2C(=O)O)cc1 (centres undefined)	5	2	+	0	1	i
CCC(=O)OCc1c(C(F)(F)F)nn(C)c1Sc1ccc(F)cc1	0	0	+	501	-12	i
Cc1ccc(OCC(=O)N/N=C\c2ccc(C)o2)c([N+](=O)[O-])c1	-4	.	+	.	-4	i
Cc1cccc(NC(=O)Cn2nnc(-c3cccs3)n2)c1C	-1	1	+	217	-3	i
COC(=O)c1ccccc1NC(=O)CSc1n[nH]c(-c2ccco2)n1	4	0	i	213	-5	i
O=C(O)c1ccc2c(c1)C1C=CCC1C(c1ccncc1)N2 (centres undefined)	-2	6	i	206	3	i
Cc1cccc(NS(=O)(=O)c2cccc(C(=O)NCC(C)(C)N3CCOCC3)c2)c1	0	1	+	264	14	i
O=C1c2cc(Br)ccc2OC2C=CC=CC12 (centres undefined)	-3	1	i	.	42*	.
COc1ccc(S(=O)(=O)c2c(N)n(Cc3ccco3)c3nc4ccccc4nc23)cc1	-5	0	+	241	13	i
CCCc1[nH]n(-c2ccc(F)cc2)c(=O)c1C=NCC1CCCO1 (centres undefined)	3	0	i	830	5	i
c1ccc2c(-c3cn4ccccc4n3)c[nH]c2c1	.	2	.	615	.	+
Clc1ccc(-c2nc(CSc3ccccn3)cs2)cc1	-6	.	i	.	58*	.
CC1(c2nnc(-c3ccc(Cl)cc3)o2)CC(c2ccc([N+](=O)[O-])cc2)=NO1 (centres undefined)	-1	2	i	197	-2	i
CCOC(=O)c1ccccc1NC(=O)Cn1cnc2c(cnn2-c2ccc(F)cc2)c1=O	1	.	.	.	3	.
CC(C)(C)OC(=O)C[C@H]1C/C=C\C[C@@H](CC(=O)N(CCO)Cc2ccccc2)C(=O)N[C@H](Cc2ccccc2)COC1=O	3	3	i	410	-12	.
COCCNC(=O)C1CCCN(Cc2ccc(C)cc2)CC1 (centres undefined)	-5	.	i	.	9	.
O=C(Nc1ccc(Br)cc1)N1CCCC(O)C1 (centres undefined)	2	56*	i	527	3	i
CC(=O)N1N=C(c2ccc(C)cc2)OC1c1ccc(Br)cc1 (centres undefined)	-2	0	i	189	9	i
Cc1cccc(NC(=O)Nc2ccc(F)cc2)n1	0	2	+	284	2	i
COc1ccccc1N1CCN(Cc2cc(=O)oc3cc(C)cc(C)c23)CC1	0	.	i	.	11	.
Cc1ccccc1NS(=O)(=O)c1ccc(C(=O)NCC(c2ccccc2)N(C)C)cc1 (centres undefined)	1	0	i	335	10	+
COc1ccc(C(=O)Nc2nc(-c3cccs3)cs2)cc1	-1	0	i	325	46*	i
SMILES	Rin1 Abl inh	GRK2 aptamer HTS	Myeloid diff MLP	T cell modulator	SKN-1 inh	Rce1 inhib
CC(C)CC1NC(=O)N(CC(=O)NC2CCCc3ccccc32)C1=O (centres undefined)	3	3	i	219	5	.
CCOc1ccc(CCN2C(=O)C(=O)N([C@@H](Cc3ccccc3)CN3CCC[C@H]3CN3C(=O)C(=O)NC[C@@H]3Cc3ccc(O)cc3)C[C@@H]2Cc2ccc(O)cc2)cc1	.	.	i	.	-2	.
O=C(CCl)NNC(=O)c1c(O)c2ccccc2[nH]c1=O	2	0	+	145	14	i
CCc1nc2ccc(C(=O)N3CCNC(=O)C3)cn2c1N(C)CCC(C)C	-2	.	i	.	9	.
CCc1nc2ccc(C(=O)N3CCN(C(C)=O)CC3)cn2c1N(CCC(C)C)CCN(C)C	2	.	i	.	7	.
CS(=O)(=O)c1nc(S(=O)(=O)c2ccc(Cl)cc2)c(NCc2ccccn2)s1	1	5	i	414	-6	i
N/C(=N\OC(=O)c1ccc(Cl)c(Cl)c1)c1cccnc1	-3	3	i	175	51*	i
Cc1nnc(NC(=O)C2COc3ccccc3O2)s1 (centres undefined)	1	0	i	303	-10	i
O=S(=O)(Nc1cccc2ccccc12)N1CCCC1	3	2	i	311	-2	+
OCC[C@@H]1C[C@H](O)[C@@H](O)[C@]2(CCCCO2)O1	5	2	i	187	-19	i
Cc1nnc(SCCn2c(N3CCC(Cc4ccccc4)CC3)nc3c2c(=O)[nH]c(=O)n3C)s1	.	0	.	619	.	i
COc1ccccc1C1CN(c2ccc(F)cc2F)N=C1c1cccs1 (centres undefined)	2	0	i	433	44*	i
Clc1ccc(-c2cnc3ccccc3n2)cc1	-5	2	i	303	42*	i
CNC(=O)C[C@H]1C(=O)N(CCc2ccccc2)C[C@@H]1CSC	0	.	i	.	5	.
C#Cc1ccc(CN2CCN(CCCc3ccccc3)C(CCO)C2)cc1 (centres undefined)	-1	0	i	286	8	i
COc1ccc(-c2sc3cc4c(cc3c2-c2ccc(OCCN3CCCCC3)cc2)OCO4)cc1	-3	0	+	.	24	.
CCc1nc2ccccc2n1CC(=O)N(C(C)CC)C1CCS(=O)(=O)C1 (centres undefined)	-2	0	i	190	47*	.
Cc1cc(C)cc(NC(=O)c2cccnc2)c1	3	0	i	167	17	i
CCN(CC)C(=O)CSc1nnc([C@H](CCSC)NC(=O)OC(C)(C)C)o1	1	3	i	467	-4	i
Cc1[nH]c2ccc(C(=O)NCCN3CCOCC3)cc2c1C	1	0	i	441	17	i
